Series [1] has as its system Supercoiled plasmid pUC57 DNA. The series is described as follows: Cleavage of pUC57 DNA, agarose gel electrophoresis. It is filed as biochemical. Conditions: 37 °C, 24 h, pH 7.2, gel electrophoresis. The essentials:
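Supercoiled pUC57 plasmid (4634 bp) in 10 mM Tris–HCl/50 mM NaCl, pH 7.2, was incubated with the test compound (50, 100, 200, 300, 400 μM) at 37 °C for 24 h. Samples ran on 1% agarose at 75 V in TAE, were stained with Midori green and imaged under UV. Band intensities gave the fraction of each DNA form. Control was DNA with matching DMSO in buffer. Done in triplicate.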

The next series has as its system E. faecalis ATCC 29212. Put plainly: MIC and MBC by broth microdilution, subculture on agar. It is filed as cell-based, Enterococcus faecalis. Conditions: for MBC/MFC: second line per compound, subculture on agar 24 h, 37 °C; for MIC: Enterococcus faecalis, ATCC29212. A digest of the protocol: (§1)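 EUCAST broth microdilution used Mueller-Hinton broth for bacteria and phenol-red-free RPMI-1640 for Candida. Test compound ran at a final 31.2–1000 μg ml−1, from 80 mg ml−1 DMSO stocks, with DMSO ≤1.25%. […] For MBC/MFC, 10 μl from the MIC, 2× and 4× MIC wells was plated on agar for 24 h at 37 °C. Done in duplicate, 2 sets.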
(In broth dilution the organism is exposed to a series of concentrations in liquid medium.)

The subject of series [2] is HL-60 (leukemia promyelocytic). The series is described as follows: Anticancer activity, MTT assay. It is filed as cell-based, human. Conditions: for IC50: Homo sapiens, HL-60, 48 h, read-out: Cell culture IC50; for anticancer activity in words: HL-60. A digest of the protocol: (§2)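 Human leukaemia (HL-60, NALM-6) or melanoma (WM-115) cells were exposed to the test compound for 46 h, then given MTT for a further 2 h. Fresh DMSO stocks were diluted in complete medium, with DMSO ≤0.2%. Untreated cells served as control. IC50 was taken from concentration–response curves, as mean ± SD of 4 experiments.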
(In general: Tetrazolium assays rely on reduction of a dye to a coloured formazan, in cell work by metabolically active cells.)

The test system of series [3] is S. epidermidis ATCC 12228. The series is described as follows: MIC and MBC by broth microdilution, subculture on agar. It is filed as cell-based, Staphylococcus epidermidis. Conditions: for MIC: Staphylococcus epidermidis, ATCC12228. A digest of the protocol:
as §1

Another series deals with S. aureus ATCC 29213. Described as above. The following applies: for MBC/MFC: S. aureus ATCC 29213, second line per compound, subculture on agar 24 h, 37 °C; for MIC: Staphylococcus aureus, ATCC29213. It is filed as cell-based, Staphylococcus aureus. The essentials: as §1
The test system of the next series is P. aeruginosa ATCC 25619. The description is as above. It is filed as cell-based. Conditions: Pseudomonas aeruginosa, ATCC25619. A digest of the protocol:
as §1

The test system of series [4] is WM-115 (human melanoma). The series is described as follows: Anticancer activity, MTT assay. It is filed as cell-based. Conditions: for IC50: Homo sapiens, WM-115, 48 h, read-out: Cell culture IC50. A digest of the protocol: as §2
The next series deals with C. albicans ATCC 10231. The series is described as follows: MIC and MFC by broth microdilution, subculture on agar. Conditions: for MBC/MFC: C. albicans ATCC 10231, second line per compound, subculture on agar 24 h, 37 °C; for MIC: Candida albicans, ATCC10231. It is filed as cell-based, Candida albicans. The essentials:
as §1

Series [5] deals with NALM-6 (leukemia lymphoblastic). The series is described as follows: Anticancer activity, MTT assay. It is filed as cell-based, human. Conditions: for IC50: Homo sapiens, NALM-6, 48 h, read-out: Cell culture IC50; for anticancer activity in words: NALM-6. The essentials:
as §2

The next series has as its system P. vulgaris ATCC 8427. The series is described as follows: MIC and MBC by broth microdilution, subculture on agar. It is filed as cell-based, Proteus vulgaris. The following applies: for MBC/MFC: P. vulgaris ATCC 8427, second line per compound, subculture on agar 24 h, 37 °C; for MIC: Proteus vulgaris, ATCC8427. A digest of the protocol: as §1
In series [6] the test system is human foreskin fibroblasts HFF-1 (ATCC-SCRC-1041). Put plainly: Cytotoxicity on normal fibroblasts, MTT reduction assay. The following applies: for metabolic activity higher than untreated control cells: HFF-1, low concentrations 3.9–31.2 μM. It is filed as cell-based. A digest of the protocol:
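HFF-1 fibroblasts were seeded at 1 × 10^5/well in DMEM with 15% FCS and pen/strep and grown 48 h (37 °C, 5% CO2). They were exposed 24 h to the test compound (25 mM DMSO stocks; final 3.9–500 μM). Cells were washed and given MTT (1.5 mg ml−1) for 2 h. Formazan was dissolved overnight in 20% SDS in DMF/water and read at 550 nm. Viability is relative to 2% DMSO control; IC50 came from trend-line equations. Two experiments, duplicates each.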

Series [7] concerns HL-60 (leukemia promyelocytic). The following applies: read-out: Cell culture IC50; HL-60, referential compounds; cited from earlier work.
Series [8] deals with NALM-6 (leukemia lymphoblastic). Conditions: read-out: Cell culture IC50; NALM-6, referential compounds; cited from earlier work.
The subject of series [9] is WM-115 (human melanoma). The following applies: read-out: Cell culture IC50; WM-115, referential compounds; cited from earlier work.

Converted amounts (≈) assume the structure as drawn. Read-outs that look alike come from different tables or passages of the source.

In the case of `Cc1cc(O)n(C(N)=S)n1` [Compound 1d, 1-[amino(thioxo)methyl]-5-hydroxy-3-methyl-1H-pyrazole], the “effect on supercoiled plasmid DNA (cleavage of Form I)” value (shortened to “effect on supercoiled plasmid DNA”) in series [1] is “did not affect the DNA”. In addition, the MBC/MFC against E. faecalis ATCC 29212 (E. faecalis ATCC 29212), in the series on S. aureus ATCC 29213, with C. albicans ATCC 10231 and against P. vulgaris ATCC 8427 was over 1000 µg/mL throughout. Besides, the MIC (as a rule, the lowest concentration found to suppress growth) was 250 µg/mL (≈ 1.59 mM) with E. faecalis ATCC 29212; 250 µg/mL (≈ 1.59 mM) in series [3]; 1000 µg/mL (≈ 6.36 mM) in the series with S. aureus ATCC 29213; over 1000 µg/mL in the series on P. aeruginosa ATCC 25619; over 1000 µg/mL against C. albicans ATCC 10231; over 1000 µg/mL against P. vulgaris ATCC 8427. Further, the IC50 – broadly, the concentration that gives 50% inhibition – in [2] was 779 ± 125 µM; with WM-115 (human melanoma) [4], 90.9 ± 10.2 µM; in [5] it was 615 ± 60.9 µM.
As for `CCc1cc(CC)n(C(N)=S)n1` [Compound 1b, 1-[amino(thioxo)methyl]-3,5-diethyl-1H-pyrazole], the “effect on supercoiled plasmid DNA” value in series [1] is recorded as “did not affect the DNA”. In addition, the MBC/MFC was over 1000 µg/mL in the series on E. faecalis ATCC 29212 (E. faecalis ATCC 29212), over 1000 µg/mL in the series with S. aureus ATCC 29213, 1000 µg/mL (≈ 5.46 mM) in the series with C. albicans ATCC 10231 and 1000 µg/mL (≈ 5.46 mM) with P. vulgaris ATCC 8427. Further, the MIC is over 1000 µg/mL against E. faecalis ATCC 29212; over 1000 µg/mL in series [3]; 1000 µg/mL (≈ 5.46 mM) in the series with S. aureus ATCC 29213; over 1000 µg/mL in the series on P. aeruginosa ATCC 25619; 1000 µg/mL (≈ 5.46 mM) against C. albicans ATCC 10231; 1000 µg/mL (≈ 5.46 mM) against P. vulgaris ATCC 8427. Besides, the IC50 was 506 ± 47.1 µM in series [2], 481 ± 39.4 µM in the series with WM-115 (human melanoma) [4] and 469 ± 44.4 µM in series [5].
With `Cc1cc(C)n(C(N)=S)n1.Cc1ccc(C(C)C)cc1.[Cl][Ru][Cl]` [Compound 2a], the “effect on supercoiled plasmid DNA” value in series [1] is given as “no influence”. The MBC/MFC was 125 µg/mL against E. faecalis ATCC 29212 (E. faecalis ATCC 29212), 125 µg/mL against S. aureus ATCC 29213 and over 1000 µg/mL in the series with P. vulgaris ATCC 8427. Further, in [6], the “metabolic activity higher than untreated control cells” value is reported as 39–45%.
On to `N.N.[Cl][Pt][Cl]` [Cisplatin], for which the results for the IC50 (in [7]; in series [8]; in the series with WM-115 (human melanoma) [9]) were 800 ± 100 nM, 700 ± 300 nM and 18.2 ± 4.3 µM, respectively.
For the molecule `Cc1ccc(C(C)C)cc1.Cc1ccc(C(C)C)cc1.[Cl][Ru][Cl].[Cl][Ru][Cl]` [Dimer, dichloro(p-cymene)ruthenium(II)dimer, reference compound], the “effect on supercoiled plasmid DNA” value in series [1] was “no effect”. For the same molecule, the MBC/MFC in the series on E. faecalis ATCC 29212 (E. faecalis ATCC 29212), against S. aureus ATCC 29213, in the series with C. albicans ATCC 10231 and in the series on P. vulgaris ATCC 8427 was over 1000 µg/mL in each case. Further, the “anticancer activity in words” value (in [2]; in the series with WM-115 (human melanoma) [4] (WM-115); in series [5]) was “inactive” throughout.
For the molecule “[(η^6-p-cymene)Ru(1-[amino(thioxo)methyl]-3,5-diethyl-1H-pyrazole)Cl2 [Compound 2b]”, the “effect on supercoiled plasmid DNA” value in series [1] was “cleavage the DNA Form I into Form II and Form III”. The results for the MBC/MFC with E. faecalis ATCC 29212 (E. faecalis ATCC 29212), with S. aureus ATCC 29213 and in the series on P. vulgaris ATCC 8427 were 62.5 µg/mL, 125 µg/mL and over 1000 µg/mL, respectively. Also, the “metabolic activity higher than untreated control cells” value in series [6] is on record as 39–45%.
Consider `Cc1cc(C)n(C(N)=S)n1` [Compound 1a, 1-[amino(thioxo)methyl]-3,5-dimethyl-1H-pyrazole], for which, in [1], the “effect on supercoiled plasmid DNA” value is on record as “did not affect the DNA”. For the same molecule, the MBC/MFC with E. faecalis ATCC 29212 (E. faecalis ATCC 29212), in the series with S. aureus ATCC 29213, in the series on C. albicans ATCC 10231 and in the series on P. vulgaris ATCC 8427 was over 1000 µg/mL throughout. Further, the MIC (against E. faecalis ATCC 29212; in series [3]; in the series with S. aureus ATCC 29213; in the series on P. aeruginosa ATCC 25619; in the series on C. albicans ATCC 10231; against P. vulgaris ATCC 8427) was over 1000 µg/mL in each case. For the same molecule, the results for the IC50 (in series [2]; in the series on WM-115 (human melanoma) [4]; in [5]) were 584 ± 84.3 µM, over 1000 µM and 569 ± 21.9 µM, respectively.
In the case of `NC(=S)n1nc(-c2ccccc2)cc1O` [Compound 1c, 1-[amino(thioxo)methyl]-5-hydroxy-3-phenyl-1H-pyrazole], the MBC/MFC in the series with E. faecalis ATCC 29212 (E. faecalis ATCC 29212), in the series on S. aureus ATCC 29213, against C. albicans ATCC 10231 and with P. vulgaris ATCC 8427 was over 1000 µg/mL throughout. The MIC was 500 µg/mL (≈ 2.28 mM) in the series on E. faecalis ATCC 29212; 62.5 µg/mL (≈ 0.285 mM) in series [3]; 1000 µg/mL (≈ 4.56 mM) against S. aureus ATCC 29213; over 1000 µg/mL against P. aeruginosa ATCC 25619; over 1000 µg/mL in the series on C. albicans ATCC 10231; over 1000 µg/mL against P. vulgaris ATCC 8427. The IC50 in series [2] stood at 618 ± 32 µM; in the series with WM-115 (human melanoma) [4], 752 ± 118 µM; in series [5], 152 ± 26.7 µM.
On to `N.N.O=C([O-])C1(C(=O)[O-])CCC1.[Pt+2]` [Carboplatin], for which the IC50 in [7] was 4300 ± 1300 nM; in series [8], 700 ± 200 nM; with WM-115 (human melanoma) [9] it was 422 ± 50.2 µM.
For the molecule “[(η^6-p-cymene)Ru(1-[amino(thioxo)methyl]-5-hydroxy-3-phenyl-1H-pyrazole)Cl2 [Compound 2c]”, in series [1], the “effect on supercoiled plasmid DNA” value is reported as “no influence”. Moreover, the “activity (MIC) stronger than ligand 1c” value with E. faecalis ATCC 29212 (E. faecalis ATCC 29212) was over 16 fold; in [3] (S. epidermidis ATCC 12228), “more than 2 fold”. The MBC/MFC against E. faecalis ATCC 29212 (E. faecalis ATCC 29212) is under 31.2 µg/mL; against S. aureus ATCC 29213, 62.5 µg/mL; against C. albicans ATCC 10231 it was over 1000 µg/mL; in the series on P. vulgaris ATCC 8427, over 1000 µg/mL.
Take “[(η^6-p-cymene)Ru(1-[amino(thioxo)methyl]-5-hydroxy-3-methyl-1H-pyrazole) Cl2 [Compound 2d]”: the “effect on supercoiled plasmid DNA” value in series [1] was “cleavage the DNA Form I into Form II and Form III”. Moreover, the MBC/MFC was 1000 µg/mL with E. faecalis ATCC 29212 (E. faecalis ATCC 29212), 500 µg/mL against S. aureus ATCC 29213, over 1000 µg/mL in the series on C. albicans ATCC 10231 and 1000 µg/mL in the series on P. vulgaris ATCC 8427. For the same molecule, the “anticancer activity in words” value in [2] and in series [5] was “inactive” in each case. Further, the “viability of HFF-1 cells” value in series [6] (HFF-1, 24 h, over tested range 3.9–500 μM) is reported as at least 80%. For the same molecule, the “activity stronger than cisplatin (fold, from IC50 values)” value in the series with WM-115 (human melanoma) [4] (WM-115) is recorded as “above 2 fold”.

(Values after article PMC9075995 (RSC Advances, 2019).)
